In ChEMBL document CHEMBL1136796 (J Med Chem, 2003) one finds IC50 and EC50 data, which are given here for three compounds.

Where only a bound is given, the exact number is not on record here.

In experiment [1] the test system is SF-268. Nature of the experiment: Cytotoxic activity against cellular metabolic activity of Glioma SF-268 tumor cell line using XTT proliferation assay after incubation with the compound for 48 h. The class given is functional, cell-based. The settings on record: Homo sapiens, SF-268, 48 h.
For experiment [2], the target named is T1, Tubulin (Sus scrofa, UniProt P02554+P02550). Briefly: In vitro inhibitory concentration required to displace [3H]colchicine from its binding site on tubulin. The class given is protein assay.
The next experiment relates to K562. Briefly: In vitro inhibitory concentration against human chronic myelogenous leukemia K562 cell growth. It is filed as functional, cell-based.
A further experiment has as its system MCF7. Nature of the experiment: Tested for induction of cellular death in Human breast MCF-7 tumor cell line in Propidium Iodide Monolayer Assay. The class given is functional, cell-based. The procedure, abridged:
(§1)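 Propidium iodide monolayer assay: cells seeded at 1 × 10^5 or 5 × 10^4 cells/mL, 24 h recovery, drug in triplicate for 3–6 days by doubling time; PI 25 μg/mL added, fluorescence (ex 530/em 620 nm) read before and after freezing at −18 °C for 24 h; viable cells from the difference; % T/C versus concentration.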

A further experiment deals with P388/ADR. Nature of the experiment: Antiproliferative activity against P388 phenotype P388 ADR tumor cell line. It is filed as functional, cell-based. The note with it: Mus musculus.
The next experiment has as its system RXF 944. Briefly: Tested for induction of cellular death in Human renal RXF 944L tumor cell line in Propidium Iodide Monolayer Assay. It is filed as functional, cell-based. A digest of the protocol:
as §1

In experiment [3] the test system is NCI-H460. Briefly: Cytotoxic activity against cellular metabolic activity of Lung NCI-H460 tumor cell line using XTT proliferation assay after incubation with the compound for 48 h. It is filed as functional, cell-based. The settings on record: Homo sapiens, NCI-H460, 48 h. The procedure, abridged:
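NCI-H460 human lung tumor cells seeded at 1 × 10^3 cells/well in microtiter plates and exposed to a range of compound concentrations for 48 h. Proliferation read as cellular metabolic activity by XTT. At least two replicates (n = 2); IC50 obtained from dose–response curves by nonlinear regression.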

In a further experiment the test system is MAXF401 cell line. Nature of the experiment: Tested for induction of cellular death in Human breast 401NL tumor cell line in Propidium Iodide Monolayer Assay. It is filed as functional, cell-based. The procedure, abridged:
as §1

In experiment [4] the test system is L1210. Briefly: Antiproliferative activity against L1210 tumor cell line. It is filed as functional, cell-based. The note with it: Mus musculus.
In a further experiment the test system is HeLa (Homo sapiens). Briefly: Effective concentration required to arrest propidium iodide stained KB/HeLa cells in G2/M phase.
The test system of experiment [5] is SF-268. Briefly: Tested for induction of cellular death in Human ZNS SF-268 tumor cell line in Propidium Iodide Monolayer Assay. The class given is functional, cell-based. A digest of the protocol: as §1
Experiment [6] concerns the target T1, Tubulin. Nature of the experiment: In vitro inhibition of maximum porcine tubulin assembly rate after 20 min at 37 degrees C. The class given is functional.
Experiment [7] deals with RKO. Briefly: Cytotoxic activity against human colon adenocarcinoma RKO cells without ectopic inducible expression of cyclin-dependent kinase inhibitor p27kip1. The class given is functional, cell-based.
Experiment [8] relates to LT12 tumor cell line. Briefly: Antiproliferative activity against LT12 phenotype LT12 MDR tumor cell line. The class given is functional, cell-based. The settings on record: Rattus norvegicus.
The next experiment relates to LXFL 529. Nature of the experiment: Tested for induction of cellular death in Human lung LXF 529L tumor cell line in Propidium Iodide Monolayer Assay. The class given is functional, cell-based. A digest of the protocol: as §1
The species entered for experiment [9] is Sus scrofa. Nature of the experiment: In vitro inhibitory concentration against tubulin assembly. It is filed as functional.
The subject of experiment [10] is LT12 tumor cell line. Briefly: Antiproliferative activity against LT12 tumor cell line. The note with it: Rattus norvegicus. The class given is functional, cell-based.
In a further experiment the test system is P388 (Mus musculus). Briefly: Antiproliferative activity against P388 tumor cell line.
Experiment [11] concerns L1210. Briefly: Antiproliferative activity against L1210 phenotype L1210 VCR tumor cell line. The class given is functional, cell-based. The note with it: Mus musculus.
In experiment [12] the test system is RKO. Briefly: Cytotoxic activity against human colon adenocarcinoma RKO cells with ectopic inducible expression of cyclin-dependent kinase inhibitor p27kip1. It is filed as functional, cell-based.
For another experiment, the system named is SK-OV-3. Briefly: Cytotoxic activity against cellular metabolic activity of Ovary SKOV3 tumor cell line using XTT proliferation assay after incubation with the compound for 48 h. The class given is functional, cell-based. The note with it: Homo sapiens, SK-OV-3, 48 h.
The next experiment relates to KB. Nature of the experiment: Cytotoxic activity against cellular metabolic activity of Cervix KB/HeLa tumor cell line using XTT proliferation assay after incubation with the compound for 48 h. It is filed as functional, cell-based. The note with it: Homo sapiens.
Experiment [13] deals with NCI-H460. Nature of the experiment: Tested for induction of cellular death in Human lung H-460 tumor cell line in Propidium Iodide Monolayer Assay. It is filed as functional, cell-based. A digest of the protocol: as §1
For experiment [14], the system named is Lung LXF 629L tumor cell line. Nature of the experiment: Tested for induction of cellular death in Human lung LXF 629L tumor cell line in Propidium Iodide Monolayer Assay. It is filed as functional, cell-based. The procedure, abridged:
as §1

For experiment [15], the species on record is Sus scrofa. Nature of the experiment: Concentration required to inhibit Microtubule assembly compared to colchicine using EM studies. The class given is functional.
The target of experiment [16] is T1, Tubulin. Briefly: In vitro inhibitory concentration required to displace [3H]colchicine from its binding site on Tubulin. It is filed as protein assay. A digest of the protocol:
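Streptavidin-coated yttrium SPA beads were then added and bound radioactivity measured by scintillation counting. IC50 was derived by nonlinear regression.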

For the compound `COc1ccc(C=C2c3ccccc3C(=O)c3ccccc32)c(OC)c1O`, the concentration for half-maximal inhibition (IC50) in the experiment on SF-268 [1] is 60 nM; at Tubulin [2], 220 nM; in the experiment with K562, 250 nM; in the experiment on MCF7 it was 1850 nM; in the experiment on P388/ADR, 110 nM; in the experiment on RXF 944, under 10 nM. Further, the IC50 was 60 nM in the experiment with NCI-H460 [3]; under 10 nM in the experiment on MAXF401 cell line; 50 nM with L1210 [4]; 40 nM with SF-268 [5]; 430 nM at Tubulin [6]; 50 nM in the experiment with RKO [7]. Moreover, the 50% inhibitory concentration (IC50) in the experiment on LT12 tumor cell line [8] came out at 90 nM; with LXFL 529 it was 70 nM; in the experiment filed under Sus scrofa [9], 430 nM; with LT12 tumor cell line [10], 120 nM; with P388 (Mus musculus), 80 nM; in the experiment with L1210 [11], 70 nM. Also, the IC50 in the experiment with RKO [12] is over 9000 nM; in the experiment with SK-OV-3 it was 60 nM; in the experiment with KB, 50 nM; with NCI-H460 [13], 150 nM; in [14], 50 nM. The compound further gave an EC50 with HeLa (Homo sapiens) of 234 nM.

Consider `CC(=O)O[C@H]1C(=O)[C@@]2(C)[C@H]([C@H](OC(=O)c3ccccc3)[C@]3(O)C[C@H](OC(=O)[C@H](O)[C@@H](NC(=O)c4ccccc4)c4ccccc4)C(C)=C1C3(C)C)[C@]1(OC(C)=O)CO[C@@H]1C[C@@H]2O` [PACLITAXEL], for which the IC50 in the experiment with SF-268 [1] was 10 nM; in the experiment with P388/ADR, over 5000 nM; in the experiment with NCI-H460 [3] it was 10 nM; in the experiment on L1210 [4], 60 nM; in the experiment on RKO [7] it was 10 nM; in the experiment with LT12 tumor cell line [8] it was 400 nM. In addition, the IC50 in the experiment on LT12 tumor cell line [10] was 6 nM; with P388 (Mus musculus), 40 nM; with L1210 [11] it was over 5000 nM; in the experiment on RKO [12] it was over 3000 nM; in the experiment with SK-OV-3 it was 10 nM; in the experiment on KB, 10 nM. The compound further displayed an EC50 in the experiment with HeLa (Homo sapiens) of 54 nM.

Consider `COc1ccc(C=C2c3ccccc3C(=O)c3ccccc32)cc1O`, for which the IC50 in the experiment with SF-268 [1] was 50 nM; in the experiment with K562, 20 nM; in the experiment with MCF7 it was under 10 nM; with P388/ADR, 260 nM; in the experiment with RXF 944, under 10 nM; in the experiment with NCI-H460 [3] it was 70 nM. Moreover, the IC50 in the experiment filed under Sus scrofa [15] is 700 nM; in the experiment with MAXF401 cell line, under 10 nM; in the experiment with L1210 [4], 140 nM; with SF-268 [5] it was 30 nM; at Tubulin [6], 670 nM; on Tubulin [16] it was 370 nM. Besides, the 50% inhibitory concentration (IC50) is 60 nM in the experiment with RKO [7]; 190 nM in the experiment on LT12 tumor cell line [8]; 520 nM with LXFL 529; 670 nM in the experiment listed under Sus scrofa [9]; 320 nM in the experiment with LT12 tumor cell line [10]; 160 nM in the experiment with P388 (Mus musculus). Also, the half-maximal inhibitory concentration (IC50) in the experiment with L1210 [11] was 130 nM; with RKO [12] it was over 9000 nM; with SK-OV-3, 50 nM; in the experiment on KB it was 90 nM; in the experiment on NCI-H460 [13], under 10 nM; in experiment [14], under 10 nM. For the same compound, the EC50 in the experiment with HeLa (Homo sapiens) is 206 nM.
